# Assay outcomes (PubChem)
# Rows were chosen to be rich in hits. Some 2.9% of all compounds tested hit in one or more screens of this group.
# PG9 Ab binder: binds the HIV-1 gp120 antibody PG9; TR-FRET gp120-PG9 antibody binding; 360,000 compounds, 0.43% hits; AID 624416; inhibition, % at 6.7 µM; in the data active = inhibition above about 8.5%
# Rev-erbA mod: Rev-erb alpha (human) modulation; 370,000 compounds, 0.79% hits; activity, % at 10 µM; Rev-erbα–FITC-DNA binding, fluorescence polarization, 90 min; P20393;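 active = activity above about 14%, limit read from the data; passing the limit was not always enough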
# Target sequence (P20393 whole entry, looked up): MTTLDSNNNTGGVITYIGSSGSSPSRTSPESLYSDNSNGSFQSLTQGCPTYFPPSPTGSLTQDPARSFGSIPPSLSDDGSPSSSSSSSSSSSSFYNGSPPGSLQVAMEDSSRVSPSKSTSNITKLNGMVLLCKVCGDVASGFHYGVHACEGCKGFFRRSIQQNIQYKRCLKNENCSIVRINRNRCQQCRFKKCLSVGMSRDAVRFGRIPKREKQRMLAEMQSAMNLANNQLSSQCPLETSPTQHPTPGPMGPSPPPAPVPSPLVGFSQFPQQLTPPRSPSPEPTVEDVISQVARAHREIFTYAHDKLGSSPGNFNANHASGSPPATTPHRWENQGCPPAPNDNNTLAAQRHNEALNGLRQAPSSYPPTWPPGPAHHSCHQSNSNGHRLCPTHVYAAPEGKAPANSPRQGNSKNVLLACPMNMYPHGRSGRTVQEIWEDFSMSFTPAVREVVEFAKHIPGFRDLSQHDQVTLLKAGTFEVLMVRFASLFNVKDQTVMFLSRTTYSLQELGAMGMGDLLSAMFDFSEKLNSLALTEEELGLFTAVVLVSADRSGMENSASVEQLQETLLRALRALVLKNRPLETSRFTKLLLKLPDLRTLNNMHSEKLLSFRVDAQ
# beta cell repl: inducers of beta-cell replication in MIN6 cells | MIN6 cells proliferation, ATPlite luminescence, 48 h; cells starved in 0.2% serum; 100% = growth in 10% serum | proliferation, % at 10 µM | 330,000 compounds, 0.29% hits | AID 2380;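 active = compounds whose signal lies at least 3.5 SD above the mean of all wells on their plate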
# H9c2 TAG inh: reduces triacylglycerol accumulation in H9c2 cells; inhibition, % at 12.5 µM; Nile Red lipid (TAG) fluorescence; cells loaded with 200 µM oleic acid; AID 651582; 230,000 compounds, 0.66% hits;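 active = pattern-corrected inhibition of lipid staining of at least 50% with the nuclear-stain viability signal not falling by more than 50%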
# iPSC survival up: enhancers of human iPSC single-cell survival | survival enhancement, % at 20 µM | AID 602274 | 360,000 compounds, 0.044% hits | hiPSC single-cell survival, ATPlite luminescence; 100% = ROCK inhibitor wells, 0% = DMSO; in the data active = survival enhancement above about 18%;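 also: cells exposed to compounds for 16 hours before the ATP read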
# T cruzi inh: T. cruzi replication inhibition | T. cruzi beta-gal in NIH3T3, luminescence, 90 h | inhibition, % (no concentration beside the values) | 300,000 compounds, 1.4% hits;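 active = mean inhibition across valid replicates above about 55%, limit read from the data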;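 also: signal also drops with host cell toxicity which is not excluded here; higher percent means less beta-gal luminescence so fewer parasites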
#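 Assay system: NIH/3T3 host cells with β-galactosidase reporter T. cruzi; input: 5,000 host fibroblasts per well; compound: single 50 nL compound addition per well in DMSO; timing: ≥90 h infection period, 3 h prior cell attachment; measured by: GalScreen β-gal luminescence, detergent lysis, 60 min; evaluation: percent inhibition of parasite-derived β-gal signal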
# H9c2 TAG conf: triacylglycerol accumulation inhibition, confirmation | shares compounds with H9c2 TAG inh | H9c2 lipid accumulation, Nile Red fluorescence; cells loaded with 200 µM oleic acid | inhibition, % at 12.5 µM | 990 compounds, 71% hits | AID 651629;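 active = mean inhibition across replicates of 40% or more; inactive = mean inhibition below 40%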
# Numbers stand for hits; – = inactive; ? = inconclusive; · = not tested or not shown.
SMILES,PG9 Ab binder,Rev-erbA mod,beta cell repl,H9c2 TAG inh,iPSC survival up,T cruzi inh,H9c2 TAG conf
Cc1cc(C(=O)NC2CC(C)(C)Cc3c2cnn3-c2ccccc2)n(C)n1 (stereo unspecified),–,–,–,–,–,–,·
Cc1cc(N2CCN(Cc3cn(C)nc3-c3ccccc3F)CC2)cc(C)n1,–,–,–,74,–,–,84
COc1ccc(S(=O)(=O)NCCc2nnc3ccc(SCC(=O)Nc4cc(C)on4)nn23)cc1,–,–,–,–,–,–,·
CCOCCOC(=O)C1=C(C)NC2=C(C(=O)CC(c3cccs3)C2)C1c1ccsc1 (stereo unspecified),–,–,–,·,–,–,·
Cn1cc(CN2CCN(c3ncccn3)CC2)c(-c2cccc(Cl)c2)n1,–,–,–,–,–,–,·
CCn1c(N)c(C(=O)NCc2cccnc2)sc1=S,–,–,–,·,–,–,·
CO/N=C\CC(=O)Nc1ccc(Oc2ccccc2)cc1,–,–,–,61,–,–,81
COc1ccc(C=O)cc1COc1ccc(F)cc1F,–,–,–,–,–,–,·
CC(=O)NN1C(=O)/C(=C\c2ccc(C)cc2)SC1=S,–,–,–,·,–,–,·
COc1ccccc1CNC(=O)CCn1c(=O)[nH]c2ccsc2c1=O,–,–,–,·,–,–,·
CC1(c2ccccc2)O[C@@H]2C[C@H]3[C@@H]4CCC5=CC(=O)C=C[C@]5(C)[C@@]4(F)[C@@H](O)C[C@]3(C)[C@]2(C(=O)CO)O1 (stereo partly specified),–,–,–,53,–,–,55
CCc1ccc(/C=N/NC(=O)c2cc(C3CC3)nc3ccc(Br)cc23)s1,–,–,–,60.4,–,–,40.4
CCOC(=O)c1cnn(-c2nc(-c3ccccc3)nc3c2COC(C)(C)C3)c1N,–,–,–,54,–,–,–
C=CCNC(=O)c1onc(CSc2cccc(OCC)c2)c1C(=O)O,–,–,–,–,–,–,·
CCOc1ccccc1N1CCN(S(=O)(=O)c2ccc3c4c(cccc24)C(=O)N3)CC1,–,–,–,52,–,–,–
CCN1C(=O)C2(C(C(=O)c3ccc(C)o3)=C(O)C(=O)N2CCCN(C)C)c2ccccc21 (stereo unspecified),–,–,–,–,–,–,·
COc1cc(C(=O)NCCC2=CCCCC2)ccc1OCc1c(C)noc1C,–,–,–,–,–,·,·
C/C(=N\Nc1cc(C)nc(-c2ccccc2O)n1)c1ccccc1,–,–,–,–,–,?,·
COc1ccc2c(c1)[nH]c1c(=O)n(/N=C/C3C(C)C=C(C)CC3C)c(=O)[nH]c12 (stereo unspecified),–,–,–,85,–,–,–
Cc1ccc(/C=N/N2CCN(c3ccncc3S(=O)(=O)N3CCCCC3)CC2)cc1,–,–,–,–,–,–,·
c1ccc(-c2nc(N3CCOCC3)cc(N3CCOCC3)n2)cc1,–,–,–,51.0,–,–,53.5
COC(=O)[C@@]1(Cc2ccc(F)cc2)[C@H]2c3cc(C(=O)N4CCCC4)n(CCCNc4ncc(C(F)(F)F)cc4Cl)c3C[C@H]2CN1C(=O)c1ccccc1,·,·,–,77.8,–,–,98.4
O=C(Nc1ccc(/C=C/c2nc3ccccc3o2)cc1)c1c(F)cccc1F,–,–,–,54,–,–,55
CN(Cc1ccccc1)C(=O)c1ccc(Nc2nc(C(N)Cc3ccccc3)cs2)nc1 (stereo unspecified),–,–,·,52,–,·,49
Cc1cc(C)c(NC(=O)c2ccc(S(=O)(=O)N3CCOCC3)cc2)c(C)c1,–,–,–,–,–,–,·
SMILES,PG9 Ab binder,Rev-erbA mod,beta cell repl,H9c2 TAG inh,iPSC survival up,T cruzi inh,H9c2 TAG conf
CCOC(=O)c1[nH]c2ccc(OCC)cc2c1NC(=O)CN1CCN(c2ccccc2)CC1,–,–,–,58,–,–,41
CCOc1ccc(CCNC(=O)CN(C)S(=O)(=O)c2cccc3nsnc23)cc1OCC,–,–,–,51,–,–,44
CC(C)(C)OC(=O)C[C@H]1C/C=C\C[C@H](CC(=O)N(CCO)Cc2ccccc2)C(=O)NC[C@H](c2ccccc2)OC1=O,–,–,–,–,–,·,·
CSc1nc(NCC(C)C)c2c3c(sc2n1)CN(C)CC3,–,–,–,–,–,–,·
Cc1ccc(C(=O)Nc2cc(C)c(OCC(=O)N3CCOCC3)c(C)c2)cc1,–,–,–,63,–,–,42
Cc1cccc(NC(=O)Cn2cc(C(=O)C3CC3)c3ccccc32)c1,–,–,–,·,–,–,·
CS(=O)(=O)Oc1ccc2c(c1)O/C(=C\C=C\c1ccccc1)C2=O,–,–,–,54.3,–,–,–
O=C(Nc1cccnc1)C1CC(c2ccc(Cl)c(Cl)c2)=NO1 (stereo unspecified),–,–,–,·,–,–,·
Cc1ccc(Nc2nc(N)nc(CCl)n2)cc1,–,–,–,–,–,–,·
CC(=O)Nc1ccc(NC2=Nc3ccccc3N3C2=Nc2c(c(C)nn2-c2ccccc2)C3c2ccccc2)cc1 (stereo unspecified),–,–,–,54,–,–,43
CCN(CC)S(=O)(=O)c1cc(NC(=O)COC(=O)C2CCC2)ccc1C,–,–,–,–,–,·,·
CC(C)(C)NC(=O)C(c1ccc(-c2ccccc2)cc1)N(C[C@H]1CC[C@@H]([C@@H]2CC[C@H](CO)O2)O1)C(=O)c1ccc(-c2ccccc2)cc1 (stereo partly specified),·,·,·,60,–,·,67
COc1ccc2nc(NC(=O)c3cccc(OCc4c(C)noc4C)c3)sc2c1,–,–,–,57.9,–,–,47.6
CCC(CC)COC(=O)C1=C(C)NC(=O)NC1c1cc(OC)ccc1OC (stereo unspecified),–,–,–,·,–,–,·
COc1ccc(Cn2c(=O)[nH]c3cc(C(=O)NC4CCCC4)ccc3c2=O)cc1,–,–,–,–,–,–,·
CCN(CC)S(=O)(=O)c1ccc(N2CCOCC2)c(NC(=O)c2[nH]c(C)c(C(C)=O)c2C)c1,–,–,–,69,–,·,75
CN(C)CCCNC(=O)CC1C[C@H](C(=O)N2CCCCC2)[C@@]2(CCc3ccccc3)c3[nH]c4ccccc4c3CCN2C1=O (stereo partly specified),–,–,–,53,–,·,48
Cn1c2ccccc2c(=O)c2c(=O)n(CCCc3ccccc3)cnc21,·,–,·,·,·,·,·
COc1ccc(-n2ncc3c2CC(C)(C)CC3NC(=O)CCC2=NNC(=O)CC2)cc1 (stereo unspecified),–,–,–,·,–,–,·
Cc1oc2c(cc(NS(=O)(=O)c3ccc(C(C)C)cc3)c3ccccc32)c1C(=O)O,–,–,–,·,–,–,·
Cc1cccc(NCc2ccccc2)c1,–,–,–,–,–,–,·
CCOc1ccccc1NC(=O)C1CCN(C(=O)NCc2ccccc2)CC1,–,–,–,63,–,–,47
